Assay outcomes deposited in PubChem BioAssay by several laboratories.
CAL PDZ FP-1 – blocks peptide binding to the human CAL PDZ domain. inhibition, % at 24.9 µM. AID 602252. purified CAL PDZ, TMR-peptide fluorescence polarization, 1 h. Q9HD26. actives 0.92% (n = 300,000);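 active means mean inhibition of at least 30% with at least half of replicates also reaching 30%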
Cardiac RTF inh – cardiac RTF calcium desensitization; P19429+P45379; IANBD-labeled cardiac RTF, Ca2+ fluorescence; inhibition, % at 7.15 µM; actives 0.12% (n = 340,000); AID 493244;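 active means inhibition above the mean inhibition of all tested compounds plus 3 SD, cut at about 17% in these data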;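 further: assay run at fixed EC70 calcium of 1.6 mM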
LANA DNA inh – blocks KSHV LANA C-terminal domain binding to DNA; AID 504423; inhibition, % at 9 µM; MBP-C-LANA/FAM-LBS DNA binding, fluorescence polarization; actives 0.078% (n = 340,000);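 active means highest replicate inhibition at or above 60% at 9 µM, even if other replicates fall short; inactive means all replicates below 60% inhibition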
Keap1-Nrf2 PPI – Keap1-Nrf2 (human) interaction inhibition. Q14145. Keap1 Kelch-Nrf2 peptide fluorescence polarization, 1536-well. inhibition, % at 9.4 µM. actives 0.15% (n = 340,000). AID 504523; in the data active means inhibition above about 12%;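 further: human Keap1 Kelch domain with fluorescein labeled Nrf2 9mer peptide probe; higher means more block of Keap1 binding to Nrf2 peptide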
Target sequence (Q14145 whole entry, looked up, the tested form may be a part): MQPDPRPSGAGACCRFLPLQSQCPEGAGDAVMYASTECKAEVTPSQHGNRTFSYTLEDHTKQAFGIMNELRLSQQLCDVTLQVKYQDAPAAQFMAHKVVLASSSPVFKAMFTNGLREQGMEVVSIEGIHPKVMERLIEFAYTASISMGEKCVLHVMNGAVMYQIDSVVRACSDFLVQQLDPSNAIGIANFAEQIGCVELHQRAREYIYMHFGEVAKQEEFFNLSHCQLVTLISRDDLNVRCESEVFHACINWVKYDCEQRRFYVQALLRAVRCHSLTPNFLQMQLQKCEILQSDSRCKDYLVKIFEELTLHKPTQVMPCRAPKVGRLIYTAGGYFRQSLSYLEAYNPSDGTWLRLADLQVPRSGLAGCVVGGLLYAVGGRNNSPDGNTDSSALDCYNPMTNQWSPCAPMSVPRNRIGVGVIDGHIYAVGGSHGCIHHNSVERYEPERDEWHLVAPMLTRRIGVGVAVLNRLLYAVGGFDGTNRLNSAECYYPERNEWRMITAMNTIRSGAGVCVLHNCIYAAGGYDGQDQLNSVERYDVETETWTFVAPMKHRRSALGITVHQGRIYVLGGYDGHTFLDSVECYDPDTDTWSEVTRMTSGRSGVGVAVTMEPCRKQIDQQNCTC
CAL PDZ FP-2 – inhibitors of human CAL PDZ peptide binding. actives 0.02% (n = 330,000). Q9HD26. purified CAL PDZ, TMR-peptide fluorescence polarization, 1 h. inhibition, % at 20 µM;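 active means highest replicate inhibition of at least 40%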
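System: tagged CAL PDZ domain. Schedule: 1 h room-temperature incubation prior to read. Signal: fluorescence polarization (mP). Measure: percent inhibition from loss of millipolarization.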
RTF Ca sens act – increases calcium sensitivity of human cardiac regulated thin filaments; AID 493008; activation, % at 7.2 µM; IANBD-labeled TnC RTF fluorescence at EC20 calcium; 0% EC20 calcium, 100% full calcium; P19429+P45379; actives 0.24% (n = 340,000);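 active means activation above the mean over all tested compounds plus 3 SD, cut at about 30% in these data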;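 further: rise in fluorescence read as greater calcium sensitivity of cardiac thin filaments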
A number is an active result; i = inactive; nt = no result shown; + = active, no number. A selection: hits, their analogues and other compounds. The true share with any hit is near 1.3%.

SMILES | CAL PDZ FP-1 | Cardiac RTF inh | LANA DNA inh | Keap1-Nrf2 PPI | CAL PDZ FP-2 | RTF Ca sens act
O=C(NCc1ccc(Cl)cc1)C1CCCN(c2cnccn2)C1 (centres undefined) | i | i | i | i | i | i
CC(C(=O)Nc1ccccn1)N1C(=O)c2ccccc2S1(=O)=O (centres undefined) | i | i | i | i | i | i
CC1CN(CCCCOc2ccc(Cl)c3ccccc23)CC(C)O1 (centres undefined) | 43 | i | i | i | i | i
CC(C)Sc1nnc(SCC(=O)NCCCN2CCCC2=O)s1 | 44 | i | i | i | i | i
CC(=O)Nc1sc(N/N=C/c2ccccc2)nc1-c1ccc(C)cc1 | i | i | i | i | i | i
COc1ccc(S(=O)(=O)N2CC(C(=O)O)Oc3ccc(CC(=O)O)cc32)cc1 (centres undefined) | 38 | i | i | i | i | i
CCOCCc1nnc(NC(=O)CCC2CCCCC2)s1 | 74 | i | i | i | i | i
O=C1C=CC(c2ccccc2)(c2ccccc2)CC1 | 38 | i | i | i | i | i
CCc1ccc(N2C(=O)CC(N3CCN(Cc4ccc5c(c4)OCO5)CC3)C2=O)cc1 (centres undefined) | 84.7 | i | i | i | i | i
O=C(NCCCc1ccncc1)C1CCC(=O)N(Cc2ccc(Cl)cc2)C1 (centres undefined) | 71.9 | i | i | i | i | i
O=C(CNC(=O)c1ccc(Br)o1)NNC(=O)c1ccccc1O | i | i | i | i | i | i
COC(=O)CC1(C(=O)OC)Oc2ccccc2C(=O)N1c1ccc(F)cc1F (centres undefined) | i | i | i | i | i | i
O=C(COC(=O)c1ccc([N+](=O)[O-])o1)NC1CCCCC1 | i | i | i | i | i | i
COc1ccc(OC)c(/C=C/C(=O)OCC(=O)N2CCCCC2)c1 | 64 | i | i | i | i | i
NC(=S)N=Nc1c(O)n(Cc2ccccc2)c2ccccc12 | i | i | i | i | i | i
COc1cc(/C=C/[N+](=O)[O-])ccc1OC(=O)/C=C/c1ccc(F)cc1 | i | i | nt | i | i | i
Cc1cc2ccccc2n1CCNCc1c(C(=O)N2CCOCC2)nc2ccccn12 | 82.2 | i | i | i | i | i
CCn1c(SC(C)C(=O)Nc2ccc(N3CCOCC3)cc2)nnc1C1CC1 (centres undefined) | nt | i | i | i | i | i
CN1CCN(CCCNC(=O)CN2C(=O)COc3ccccc32)CC1 | nt | i | i | i | i | i
Cc1ccc(S(=O)(=O)N2CCCC2CNC(=O)c2ccc3c(c2)OCO3)cc1 (centres undefined) | i | i | i | i | i | i
COc1ccc(S(=O)(=O)Nc2ccc(F)c(F)c2)cc1C(=O)N1CCOCC1 | i | i | i | i | i | i
CCN1CCN(C(CNS(=O)(=O)c2ccc(C)cc2)c2ccccc2)CC1 (centres undefined) | i | i | i | i | i | i
COc1ccc(N(CC(=O)NCCSc2ccc(C)cc2)S(=O)(=O)c2ccccc2)c(OC)c1 | 40.3 | i | i | i | i | i
CCOc1ccccc1NC(=O)C(=O)N/N=C/c1cc(Br)ccc1O | 67.3 | i | i | i | i | i
Cc1ccc(NC(=O)c2sccc2-n2cccc2)c(Cl)c1 | i | i | i | i | i | i
SMILES | CAL PDZ FP-1 | Cardiac RTF inh | LANA DNA inh | Keap1-Nrf2 PPI | CAL PDZ FP-2 | RTF Ca sens act
Cc1cc(OCC(=O)N(Cc2ccco2)c2c(N)n(Cc3ccccc3)c(=O)[nH]c2=O)ccc1Cl | 74 | i | i | i | i | i
O=c1cc(NCc2ccccc2)nc2ccccn12 | i | i | i | i | i | i
CC(C)CN1CCC(Oc2cccc(C(=O)NCCc3ccccc3)c2)CC1 | i | i | i | i | i | i
CCOc1cc(C(C(=O)NCC2CCCO2)N(C(=O)Cn2nnc3ccccc32)c2ccccc2C)ccc1O (centres undefined) | 50.3 | i | i | i | i | i
O=C(Nc1ccccc1C(=O)O)c1cccc(N2C(=O)c3ccccc3C2=O)c1 | 51 | i | i | i | i | i
COC(=O)[C@H](C)N(Cc1ccc(Cl)c(Cl)c1)S(=O)(=O)CCNC1CCCC1 | i | i | i | i | i | i
COc1ccc2c3c(cccc13)C(=O)CC2 | i | i | 163 | 164 | i | 715
O=C(CC1Nc2ccccc2NC1=O)NC1CCCCC1 (centres undefined) | i | i | i | i | i | i
O=[N+]([O-])c1ccc(Oc2cccnc2)c([N+](=O)[O-])c1 | 37.0 | i | i | i | i | i
Cc1ccc(-c2nnn(CC(=O)N(Cc3ccc(F)cc3)C(C(=O)NC3CCCC3)c3ccncc3)n2)o1 (centres undefined) | i | i | i | i | i | i
CCCN1C(=O)S/C(=C/c2ccc(N3CCOCC3)o2)C1=O | i | i | i | i | i | 188.8
CC(=O)Nc1ccc(N2C(=O)CC(N3CCN(Cc4ccc5c(c4)OCO5)CC3)C2=O)cc1 (centres undefined) | i | i | i | i | i | i
CSC1=NSC2=NC(=O)/C(=C/c3coc4ccccc4c3=O)C(=N)N12 | i | i | i | i | i | 287.5
CCn1c(/C=C/c2ccccc2C)nc2ccccc2c1=O | 51.2 | i | i | i | i | i
CCN1C(=O)CS/C1=N\S(=O)(=O)c1ccc(Cl)cc1 | i | i | i | i | 64 | i
Cc1cc(/C=C2/C(=O)N(C)C(=S)N2C)ccc1N1CCCC1 | i | i | i | i | i | 32
O=C(OCc1ccc(O)cc1)c1c(-c2ccsc2)oc2ccc(N3CCOCC3)cc12 | i | i | i | i | i | i
O=C(CSc1nnc(N2CCCC2)n1-c1ccccc1Cl)N1CCN(c2ccccn2)CC1 | 40 | i | i | i | i | i
Cc1ccc(S(=O)(=O)CCC(=O)OCc2nnc(-c3ccccc3Br)o2)cc1 | i | i | i | i | i | i
O=C(CSc1nncn1-c1ccccc1)NC1CCCC1 | i | i | i | i | i | i
COCCNC(=O)C(=O)NCCN1CCOCC1 | i | i | i | i | i | i
Cc1[nH]c2ccccc2c1C(=O)CSc1ccccc1 | i | i | i | i | i | i
O=C(c1nc2ccccn2c1CNCCCn1ncc2ccccc21)N1CCOCC1 | i | i | i | i | i | i
N#CC1=C(N)Oc2cc(N)ccc2C1c1cccc(F)c1 (centres undefined) | i | i | i | i | nt | i
CCN(CC)c1ccc(C=C2SC(=S)NC2=O)cc1 | i | i | i | i | i | 241.3
CCCOc1ccc(C(=O)CCC(=O)OCC(=O)N(C)c2c(N)n(Cc3ccccc3)c(=O)[nH]c2=O)cc1 | 38 | i | i | i | i | i
CCn1c(/C=C/c2c(C)n(CC)c3ccccc23)nc2ccccc2c1=O | i | i | i | i | i | i
C=CCn1cc(/C=C/c2cc[n+](C)cc2)c2ccccc21 | i | i | i | i | i | 170
O=C(CCc1ccccc1)NNC(=O)COc1ccccc1Cl | nt | i | i | i | i | i
O=C(COC(=O)/C=C/c1ccc(Cl)c(Cl)c1)NC1CCS(=O)(=O)C1 (centres undefined) | 64.1 | i | i | i | i | i
